One assay concerns A549. The experiment in a line: Cytotoxicity against human A549 cells after 72 hrs by MTT assay. Type of assay: functional, cell-based. The method in brief:
(§1)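 Cells kept in RPMI-1640 with 10% FBS, 2 mM L-glutamine and gentamicin; seeded at 1×10⁴ cells/well, attached overnight at 37 °C, 5% CO₂. Compounds dissolved in DMSO, diluted into FBS-free medium, tested at […], 10⁻⁵, 10⁻⁶, 10⁻⁷ M in triplicate for 72 h. MTT (5 mg/ml) added for 3 h at 37 °C, formazan dissolved in DMSO, OD read at 590 nm; viability loss versus untreated controls, IC50 read graphically; melphalan as positive control.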
(In general: Tetrazolium assays rely on reduction of a dye to a coloured formazan, in cell work by metabolically active cells.)

A further assay has as its system SK-OV-3. Nature of the assay: Cytotoxicity against human Scov3 cells after 72 hrs by MTT assay. Type of assay: functional, cell-based. The method, boiled down: as §1
Assay [1] can be described thus: Cytotoxicity against human Caov3 cells after 72 hrs by MTT assay. Type of assay: functional, cell-based, Caov-3. The method, boiled down: as §1
[2] abbreviates: Homo sapiens, A549, 72 h, read-out: IC50.
The mark [3] stands for this setting: Homo sapiens, SK-OV-3, 72 h, read-out: IC50.
Setting [4] is: Homo sapiens, Caov-3, 72 h, read-out: IC50.

In general, IC50 refers to the midpoint of a concentration-inhibition curve.

On to `O=C1/C(=C/c2cccs2)CNC/C1=C\c1cccs1`, for which the IC50 entry (with A549 (a549); in the assay on SK-OV-3 (sk-ov-3); in assay [1] (caov-3)) was “Non-toxic” throughout.
On to `CN1C/C(=C/c2cccs2)C(=O)/C(=C/c2cccs2)C1`, for which the IC50 result (in the assay with A549 (a549); in the assay on SK-OV-3 (sk-ov-3); in assay [1] (caov-3)) was “Non-toxic” each time.
As to `CCOP(=O)(CCCN1C/C(=C\c2cccs2)C(=O)/C(=C/c2cccs2)C1)OCC`, the IC50 was found to be 30 µM in the assay with A549 (setting [2]), 40 µM in the assay with SK-OV-3 (setting [3]) and 40 µM in assay [1] (setting [4]).
`CCOP(=O)(CN1C/C(=C\c2cccs2)C(=O)/C(=C/c2cccs2)C1)OCC`: the results for the IC50 (with A549 (setting [2]); in the assay with SK-OV-3 (setting [3]); in assay [1] (setting [4])) were 15 µM, 38 µM and 20 µM, respectively.
The matching figures for `CCOP(=O)(CCN1C/C(=C\c2cccs2)C(=O)/C(=C/c2cccs2)C1)OCC`: 35 µM, 64 µM and 70 µM.
As to `CCOP(=O)(OCC)N1C/C(=C\c2cccs2)C(=O)/C(=C/c2cccs2)C1`, the IC50 with A549 (setting [2]) was 27 µM; with SK-OV-3 (setting [3]) it was 30 µM; in assay [1] (setting [4]) it was 26 µM.
For `O=C1/C(=C/c2cccs2)CN(P(=O)(Oc2ccccc2)Oc2ccccc2)C/C1=C\c1cccs1` the same measures were 35 µM, 60 µM and 44 µM.
On to `CN1C/C(=C\c2cccs2)C(=O)/C(=C/c2cccs2)C1`, for which the values for the IC50 (in the assay on A549 (setting [2]); with SK-OV-3 (setting [3]); in assay [1] (caov-3)) were 80 µM, 85 µM and “Non-toxic”, respectively.
On to `N[C@@H](Cc1ccc(N(CCCl)CCCl)cc1)C(=O)O` [MELPHALAN], for which the IC50 in assay [1] (setting [4]) came to 50 µM.

For the origin of these results see ChEMBL document CHEMBL1154820, “Synthesis, characterization and structure-activity relationship of novel N-phosphorylated E,E-3,5-bis(thienylidene)piperid-4-ones” (Eur J Med Chem, 2010).
